Active and inactive are the calls of the source. No cut-off for these calls is given here.
Experiments:
[1] = AUC (0 to infinity) in Kunming mouse at 80 mg/kg, po administered as single dose and measured upto 24 hrs; type: ADME, organism-based; set-up: time < 24 hrs, dose 80 mg/kg, route po; settings: in vivo
[2] = molecular target: T1, Melatonin receptor type 1A (Homo sapiens, UniProt P48039); assay: (§1) Agonist activity at human MT1 receptor transfected in HEK293T cells co-transfected with tet-inducible luciferase reporter plasmid, pCDNA3.1(+)-CMV-betaArrestin2-tev plasmid and TANGO plasmid assessed as tango arrestin recruitment by measuring maximum activity incubated for 24 hrs by TANGO-GPCR assay based luminescence plate reader analysis relative to agomelatine; type: functional, cell-based; settings: filed as agonist
T1 sequence (P48039 whole entry): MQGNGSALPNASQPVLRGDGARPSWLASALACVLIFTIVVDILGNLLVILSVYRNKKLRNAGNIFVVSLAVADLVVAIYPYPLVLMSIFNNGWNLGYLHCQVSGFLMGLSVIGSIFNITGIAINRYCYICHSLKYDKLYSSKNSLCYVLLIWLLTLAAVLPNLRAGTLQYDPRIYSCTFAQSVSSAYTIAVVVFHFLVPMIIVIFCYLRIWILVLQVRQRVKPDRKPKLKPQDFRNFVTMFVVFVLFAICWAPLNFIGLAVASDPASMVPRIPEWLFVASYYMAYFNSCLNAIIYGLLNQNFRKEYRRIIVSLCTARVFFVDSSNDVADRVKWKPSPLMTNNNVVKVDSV
How it was run: (§2)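 Tango arrestin recruitment: 293T cells transiently transfected with a tet-inducible luciferase reporter, CMV-βArrestin2-TEV and TANGO receptor plasmids. On day 2, replated at 20 000 cells per well on poly-L-lysine. Drug added on day 3. On day 4, luciferase reagent added for 20 min and luminescence counted. Curves fitted; data given as mean ± SD.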

[3] = Subacute toxicity in Kunming mouse assessed as effect on lung structure at 240 mg/kg, po administered for 14 days; type: organism-based; settings: in vivo, 336 h, time 14 day
How it was run: (§3)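 Subacute oral study following OECD 425. Animals randomised into two groups of six. Vehicle control received 0.5% CMC-Na orally for 14 consecutive days; the treated group received 240 mg kg−1 body weight orally for 14 consecutive days.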

[4] = Clearance in Kunming mouse at 80 mg/kg, po administered as single dose and measured upto 24 hrs; type: ADME, organism-based; settings: in vivo
HEK293T = assay: as §1, with “MT1 Q181A mutant” for “MT1”, “shift in concentration response curve” for “tango arrestin recruitment by measuring maximum activity”; type: cell-based; settings: filed as agonist
How it was run: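 293T cells transiently transfected with tet-inducible luciferase reporter, pCDNA3.1(+)-CMV-bArrestin2-tev and TANGO receptor plasmids (wild-type or point mutant). Next day plated at 20 000 cells/well on poly-L-lysine; drug added day 3. Day 4, Bright-Glo added, 20 min, then luminescence read. Concentration–response curves fitted; data mean ± SD.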

[5] = molecular target: T1, Melatonin receptor type 1A; assay: as §1, with “recruitment” for “recruitment by measuring maximum activity”, “analysis” for “analysis relative to agomelatine”; type: functional, cell-based
Mus musculus [6] = assay: Antidepressant activity in kunming mouse assessed as increase in dopamine level in hippocampus at 160 mg/kg, po measured after 14 days by HPLC-ECD analysis; type: functional, organism-based; settings: time 14.0 day
How it was run: (§4)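 Male Kunming mice dosed orally with vehicle or 160 mg kg−1 for 14 days, then killed by cervical dislocation. Brain regions dissected on ice, homogenized in 0.2 M perchloric acid with 0.1 mM EDTA and spun at 4 °C for 20 min. Supernatant analysed by HPLC-ECD at +0.50 V, mobile phase pH 3.0. Amounts given in ng g−1 as mean ± SEM, n = 12.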

Mus musculus [7] = assay: Antidepressant activity in kunming mouse assessed as decrease in DOPAC level in hippocampus at 160 mg/kg, po measured after 14 days by HPLC-ECD analysis; type: functional, organism-based; settings: time 14.0 day; how it was run: as §4
[8] = molecular target: T1, Melatonin receptor type 1A; assay: as §1, with “2-phenylmelatonin” for “agomelatine”; type: functional, cell-based; settings: filed as agonist; how it was run: as §2
Mus musculus [9] = assay: Antidepressant activity in kunming mouse assessed as increase in 5-HT level in thalamus at 160 mg/kg, po measured after 14 days by HPLC-ECD analysis; type: functional, organism-based; settings: time 14.0 day; how it was run: as §4
Mus musculus [10] = assay: Antidepressant activity in Kunming mouse assessed as decrease in immobility time at 10 to 160 mg/kg, po administered two times at 1 hrs and 24 hrs and measured at last 4 mins of 6 mins test by forced swim test; type: functional, organism-based; settings: dose 10-160 mg/kg, time 1444.0 min
How it was run: (§5)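 Male Kunming mice, 15–18 g, housed six per cage at 22 ± 1 °C on a 12 h light/dark cycle. Oral dosing 24 h and 1 h before the test. Each mouse placed in a cylinder (25 cm high, 15 cm diameter) holding 10 cm of water at 25 ± 1 °C and made to swim 6 min; immobility over the last 4 min scored by video tracking.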

[11] = molecular target: T1, Melatonin receptor type 1A; assay: Agonist activity at human MT1 receptor expressed in HEK293 cells by Fluo-8 based calcium assay; type: functional, cell-based
[12] = Subacute toxicity in Kunming mouse assessed as effect on spleen structure at 240 mg/kg, po administered for 14 days; type: organism-based; settings: in vivo, 336 h, time 14 day; how it was run: as §3
Mus musculus [13] = assay: Antidepressant activity in kunming mouse assessed as decrease in 5-HIAA level in striatum at 160 mg/kg, po measured after 14 days by HPLC-ECD analysis; type: functional, organism-based; settings: time 14.0 day; how it was run: as §4
[14] = AUC (0 to 24 hrs) in Kunming mouse at 80 mg/kg, po administered as single dose and measured upto 24 hrs; type: ADME, organism-based; set-up: time < 24 hrs, dose 80 mg/kg, route po; settings: in vivo
Mus musculus [15] = assay: Antidepressant activity in Kunming mouse assessed as decrease in immobility time at 160 mg/kg, po administered two times at 1 hrs and 24 hrs and measured at last 4 mins of 6 mins test by forced swim test relative to fluoxetine; type: functional; set-up: scale not given: the % may be the effect or the level left; settings: time 1444 min, 24.07 h; how it was run: as §5
Mus musculus [16] = assay: Antidepressant activity in kunming mouse assessed as increase in 5-HT level in hypothalamus at 160 mg/kg, po measured after 14 days by HPLC-ECD analysis; type: functional, organism-based; settings: time 14.0 day; how it was run: as §4
Mus musculus [17] = assay: Antidepressant activity in kunming mouse assessed as decrease in 5-HIAA level in frontal cortex at 160 mg/kg, po measured after 14 days by HPLC-ECD analysis; type: functional, organism-based; settings: time 14.0 day; how it was run: as §4
Mus musculus [18] = assay: Antidepressant activity in kunming mouse assessed as increase in 5-HT level in striatum at 160 mg/kg, po measured after 14 days by HPLC-ECD analysis; type: functional, organism-based; settings: time 14.0 day; how it was run: as §4
[19] = Subacute toxicity in Kunming mouse assessed as effect on heart structure at 240 mg/kg, po administered for 14 days; type: organism-based; settings: in vivo, 336 h, time 14 day; how it was run: as §3
Mus musculus [20] = assay: Antidepressant activity in kunming mouse assessed as decrease in DOPAC level in striatum at 160 mg/kg, po measured after 14 days by HPLC-ECD analysis; type: functional, organism-based; settings: time 14.0 day; how it was run: as §4
[21] = molecular target: T2, Melatonin receptor type 1B (Homo sapiens, UniProt P49286); assay: Agonist activity at human MT2 receptor expressed in HEK293 cells by Fluo-8 based calcium assay; type: functional, cell-based
T2 sequence (P49286 whole entry): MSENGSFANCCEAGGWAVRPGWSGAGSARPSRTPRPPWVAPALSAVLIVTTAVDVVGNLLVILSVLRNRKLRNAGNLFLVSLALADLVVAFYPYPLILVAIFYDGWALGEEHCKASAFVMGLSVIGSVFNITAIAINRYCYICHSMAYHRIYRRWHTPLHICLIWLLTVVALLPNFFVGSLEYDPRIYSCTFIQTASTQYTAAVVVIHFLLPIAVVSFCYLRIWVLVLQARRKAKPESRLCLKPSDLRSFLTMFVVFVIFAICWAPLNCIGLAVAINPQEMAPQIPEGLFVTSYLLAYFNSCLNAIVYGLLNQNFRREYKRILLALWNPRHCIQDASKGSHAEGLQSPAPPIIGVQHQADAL

Mus musculus [22] = assay: Antidepressant activity in Kunming mouse assessed as decrease in immobility time at 160 mg/kg, po and measured after 14 days by forced swim test relative to control; type: functional; set-up: scale not given: the % may be the effect or the level left; settings: time 14 day
How it was run: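 Male Kunming mice, 15–18 g, given the test compound orally for 14 days. Forced swim then done in a cylinder 25 cm high and 15 cm in diameter, water 10 cm deep at 25 ± 1 °C. Swim lasted 6 min and immobility over the final 4 min was video-scored against the vehicle group.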

COc1cc2c(CN3CCN(C)CC3)coc2cc1C
AUC [1]: 5620 ng·h/mL
Emax [2]: 57%
Activity [3]: Non-Toxic
CL/F [4]: 237 mL/min
Activity (HEK293T): Active
EC50 [5]: 21 µM
Activity (Mus musculus [6]): Active
Activity (Mus musculus [7]): Active
Emax [8]: 46%
Activity (Mus musculus [9]): Active
Activity (Mus musculus [10]): Active
EC50 [11]: 330 µM
Activity [12]: Non-Toxic
Activity (Mus musculus [13]): Active
AUC [14]: 5400 ng·h/mL
Activity (Mus musculus [15]): 29%
Activity (Mus musculus [16]): Active
Activity (Mus musculus [17]): Active
Activity (Mus musculus [18]): Active
Activity [19]: Non-Toxic
Activity (Mus musculus [20]): Active
EC50 [21]: 260 µM
Activity (Mus musculus [22]): 28%

— ChEMBL document CHEMBL5108087, “Synthesis and biological evaluation of paeoveitol D derivatives as new melatonin receptor agonists with antidepressant activities” (RSC Med Chem, 2022)
